Measurements from different studies.
Target: Serine/threonine-protein kinase RIO2 (RIOK2, Homo sapiens, UniProt Q9BVS4)

`COc1cnc(Nc2cccc(S(N)(=O)=O)c2)nc1N1CCN(c2ccccc2)CC1` gave a remaining binding of 83% (binding; competition with immobilised ligand; 1 µM).
`O=C(c1ccc(Nc2nccc(-c3cc4ccccc4s3)n2)cc1)N1CCC(N2CCCC2)CC1` has a remaining binding of 46% (binding; competition with immobilised ligand; 1 µM).
For `CN(C)c1ncc(F)c(-c2cnn3ncccc23)n1`, the remaining binding was 78% (binding; 1 µM).
`O=C(Nc1c[nH]nc1C(=O)NC1CCNCC1)c1cc(F)cc(F)c1` has a remaining binding of 100% (binding; competition with immobilised ligand; 1 µM).
`Nc1ncc2c(n1)-c1c([nH]c3ccc(C#CC4CC4)cc13)CCCC2` has a remaining binding of 77% (binding; competition with immobilised ligand; 1 µM).
`CC1=C(C#N)C(c2ccc3c(c2)c(NC(=O)c2ccccc2C)nn3C)C(C#N)=C(C)N1` has a remaining binding of 65% (cell-free assay; competition with immobilised ligand; 1 µM).
`c1cnn2ncc(-c3ccnc(N4CCC45COC5)n3)c2c1` has a remaining binding of 61% (binding; 1 µM).
For `C[C@@H]1CN(c2ccc3ncc(-c4ccc5[nH]nc(C6CC6)c5c4)n3n2)C[C@H](C)O1`, the remaining binding was 23% (binding; competition with immobilised ligand; 0.5 µM).
`CCOC(=O)c1cc2cc(-c3cc(C(=O)NCc4ccc(C(=O)O)cc4)nn3C)ccc2[nH]1` has a remaining binding of 100% (cell-free assay; competition with immobilised ligand; 0.1 µM).
For `O=C(NCCCN1CCOCC1)c1ccc(Nc2ncc(Cl)c(-c3ccc(Cl)s3)n2)cc1`, the remaining binding was 59% (binding; competition with immobilised ligand; 1 µM).
The remaining binding of `CN(CCCC(F)(F)F)c1nccc(-c2cnn3ncccc23)n1` is reported as 100% (binding; 1 µM).
The remaining binding of `CCc1ccccc1C(=O)Nc1n[nH]c2c(C)c(F)c(C3C(C#N)=C(C)N(C)C(C)=C3C#N)cc12` is reported as 93% (cell-free assay; competition with immobilised ligand; 1 µM).
`COc1ccnn2ncc(-c3ccnc(N(C)C)n3)c12` gave a remaining binding of 63% (binding; 1 µM).
For `C=CC(=O)N1CCC(C(=O)NCC(=O)N2CCN(c3nc(-c4cnc(N)nc4C(F)F)nc(N4CCOCC4)n3)CC2)CC1`, the remaining binding was 83% (binding; competition with immobilised ligand; 1 µM).
The remaining binding of `NS(=O)(=O)c1cc(NC(=O)Cc2ccccc2)ccc1Oc1cccc(Cl)c1` is reported as 100% (cell-free assay; competition with immobilised ligand; 1 µM).
`COc1ncc2cc3ccccc3nc2c1C#N` gave a remaining binding of 91% (cell-free assay; competition with immobilised ligand; 5 µM).
`CN(C)c1nccc(-c2cnn3ncccc23)n1` gave a remaining binding of 84% (binding; 1 µM).
For `CC(=O)N1CCC(c2ccc(C(=O)NC3=NCCN3)cc2C(F)(F)F)CC1`, the remaining binding was 93% (cell-free assay; competition with immobilised ligand; 1 µM).
`CNC(=O)[C@@H]1CC[C@@H](n2c(-c3ccc4cnccc4c3)nc3ccc(C(=O)NCc4cccc(C(N)=O)c4)cc32)C1` has a remaining binding of 97% (binding; competition with immobilised ligand; 1 µM).
For `O=C(Nc1ccc(Oc2ccc(F)cc2)cc1)N1CCc2ncccc2[C@H]1c1ccc(F)cc1`, the remaining binding was 94% (cell-free assay; competition with immobilised ligand; 1 µM).
For `C[C@@H]1CCN(c2nccc(-c3cnn4ncccc34)n2)C1`, the remaining binding was 75% (binding; 1 µM).
`CC(C)(O)c1cncc(-c2nc3ccc(F)cc3n2C2CC2)c1` gave a remaining binding of 100% (cell-free assay; competition with immobilised ligand; 1 µM).
`O=C(c1ccc(Nc2ncc(Cl)c(-c3cc4ccccc4s3)n2)cc1)N1CCC(N2CCCC2)CC1` has a remaining binding of 40% (binding; competition with immobilised ligand; 1 µM).
